Experimental findings from ChEMBL document CHEMBL3877256, “Design, synthesis and evaluation of novel 2-amino-3-(naphth-2-yl)propanoic acid derivatives as potent inhibitors of platelet aggregation” (Eur J Med Chem, 2017) are described below.

For series [1], the target named is T1, Integrin alpha-IIb/beta-3 (Homo sapiens, UniProt P05106+P08514). The series can be described thus: Antagonist activity at GP2b/GP3a receptor in human platelet rich plasma assessed as inhibition of ADP-induced platelet aggregation at 50 uM preincubated for 1 min followed by ADP addition by aggregometric method relative to control. The method in brief:
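Human PRP from apheresis platelets, PPP from centrifugation at 3000r/min for 10 min used as reference. Compound in saline or 0.2% aqueous DMSO added to PRP, incubated 1 min, then ADP 20 μM (per table footnotes; methods list 10 μM) added. Light transmission aggregometry at 37°C, maximal aggregation vs PPP. Inhibition relative to control aggregation ratio. IC50 from at least four concentrations.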

Series [2] deals with T1, Integrin alpha-IIb/beta-3. Briefly: Displacement of fibrinogen from human platelet GP2b/GP3a receptor after 2 hrs by ELISA. The method, boiled down:
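Plates coated overnight at 4°C with fibrinogen 10 µg/ml in 0.1 M carbonate pH 9.5, blocked with 1% BSA. Purified human platelet GPIIb/IIIa (20 µg/ml) added with samples for 2 h in Tris/NaCl/CaCl2/Tween buffer pH 7.5. Bound receptor detected with anti-β3 antibody (1 h, 37°C) and alkaline phosphatase conjugate with pNPP, A405. BSA-only wells subtracted. Triplicate.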
(An ELISA detects its analyte on a solid surface through an enzyme-linked reagent.)

Series [3] deals with Mus musculus. Briefly: Toxicity in ICR mouse assessed as bleeding time at 30 mg/kg, iv administered 30 mins prior to test by tail transection method. Particulars: in vivo, 0.5 h. It counts as organism-based. The method in brief:
(§1)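 ICR mice dosed 30 min before test, saline as control. Anesthetized with 5% chloral hydrate i.p., kept at 37°C on a heating pad. 3-mm tail tip cut off and tail immersed in 37°C saline. Time until bleeding stopped for more than 5 s recorded, accumulated within 20 min. n=6.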

In series [4] the test system is Mus musculus. The series can be described thus: Toxicity in ICR mouse assessed as bleeding time at 3 mg/kg, iv administered 30 mins prior to test by tail transection method. Particulars: in vivo, 0.5 h. It counts as organism-based. The method, boiled down:
as §1

The subject of series [5] is Mus musculus. Briefly: Toxicity in ICR mouse assessed as bleeding time at 15 mg/kg, iv administered 30 mins prior to test by tail transection method. Format: organism-based. As to conditions: in vivo, 0.5 h. The method in brief: as §1
In series [6] the test system is Rattus norvegicus. Briefly: Anti-thrombotic activity in iv dosed Sprague-Dawley rat arterio-venous shunt thrombosis model assessed as reduction in thrombus weight pretreated for 15 mins followed by arteriovenous shunt thrombosis induction measured after 20 mins. Format: functional, organism-based. The method, boiled down: (§2)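 SD rats of both sexes, 180~220 g, dosed by tail vein injection. After 15 min, anesthetized with 10% chloral hydrate (3 ml/kg i.p.). Shunt catheter placed between left jugular vein and right common carotid artery, opened 20 min. Thrombus dried at 60°C for 20 min and weighed without the thread. n=6.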

The subject of series [7] is Rattus norvegicus. Briefly: Anti-thrombotic activity in Sprague-Dawley rat arterio-venous shunt thrombosis model assessed as reduction in thrombus weight at 10 mg/kg, iv pretreated for 15 mins followed by arteriovenous shunt thrombosis induction measured after 20 mins relative to control. More on the design: scale not given: the % may be the effect or the level left. Format: functional. The method, boiled down: as §2

The inhibition is how much of the control response was suppressed. On to `O=C(O)C(Cc1c[nH]c2ccc(OCCCCC3CCNCC3)cc12)NS(=O)(=O)c1ccc(Br)cc1` (stereo not drawn), for which, in series [1], the inhibition worked out at 38.1%.
The term IC50 denotes the concentration that gives 50% inhibition. In the case of `N=C(N)c1ccc(COc2ccc3cc(CC(NS(=O)(=O)c4ccccc4)C(=O)O)ccc3c2)cc1` (racemic), the inhibition in series [1] was more than 99.5%; in series [2] it was “Dose-dependent effect”. The same compound showed an IC50 in series [2] of 1330 nM.
As to `Cl.O=C(O)C(Cc1ccc2cc(OCCCN3CCNCC3)ccc2c1)NS(=O)(=O)c1ccccc1` (racemic), the values for the Time in the series on Mus musculus [3], with Mus musculus [4] and with Mus musculus [5] were 9.28 min, 6.72 min and 8.63 min, respectively. The same compound gave an IC50 in series [2] of 80 nM. In series [2], the inhibition result is “Dose-dependent effect”. In addition, the Activity result with Rattus norvegicus [6] is “Dose-dependent effect”; in the series on Rattus norvegicus [7], 40%.
For the compound `CCCC(=O)NC(Cc1ccc2cc(OCc3ccc(C(=N)N)cc3)ccc2c1)C(=O)O` (racemic), in series [1], the inhibition was more than 99.5%.
As for `CCCCS(=O)(=O)NC(Cc1ccc2cc(OCc3ccc(C(=N)N)cc3)ccc2c1)C(=O)O` (racemic), in series [1], the inhibition was more than 99.5%.
Turning to `COc1ccc(C(=O)NC(Cc2ccc3cc(OCc4ccc(C(=N)N)cc4)ccc3c2)C(=O)O)cc1` (racemic), in series [1], the inhibition was 32.4%.
For `COc1ccc(S(=O)(=O)NC(Cc2ccc3cc(OCc4ccc(C(=N)N)cc4)ccc3c2)C(=O)O)cc1` (racemic), the inhibition in series [1] is 21.5%.
With `Cc1ccc(S(=O)(=O)NC(Cc2ccc3cc(OCc4ccc(C(=N)N)cc4)ccc3c2)C(=O)O)cc1` (racemic), the inhibition in series [1] was more than 99.5%.
Still for that read-out and setting: the result for `N=C(N)c1ccc(COc2ccc3cc(CC(NC(=O)c4ccc(F)cc4)C(=O)O)ccc3c2)cc1` (racemic) reads 23.3%; that for `N=C(N)c1ccc(COc2ccc3cc(CC(NC(=O)c4ccc([N+](=O)[O-])cc4)C(=O)O)ccc3c2)cc1` (racemic), more than 99.5%; that for `N=C(N)c1ccc(COc2ccc3cc(CC(NC(=O)c4cccc(F)c4)C(=O)O)ccc3c2)cc1` (racemic), 49.7%.
With `N=C(N)c1ccc(COc2ccc3cc(CC(NC(=O)c4ccccc4)C(=O)O)ccc3c2)cc1` (racemic), the inhibition in series [1] was determined as 49.4%.
Turning to `N=C(N)c1ccc(COc2ccc3cc(CC(NS(=O)(=O)c4ccc(Br)cc4)C(=O)O)ccc3c2)cc1` (racemic), the inhibition in series [1] came out at 50.2%.
For `N=C(N)c1ccc(COc2ccc3cc(CC(NS(=O)(=O)c4ccc([N+](=O)[O-])cc4)C(=O)O)ccc3c2)cc1` (racemic), the inhibition in series [1] was 62.9%.
On to `O=C(O)C(Cc1ccc2cc(OCC3CCNCC3)ccc2c1)NS(=O)(=O)c1ccc(Br)cc1` (racemic), for which, in series [1], the inhibition is less than 5%.
Still for that read-out and setting: the result for `O=C(O)C(Cc1ccc2cc(OCCC3CCNCC3)ccc2c1)NS(=O)(=O)c1ccc(Br)cc1` (racemic) reads less than 5%; that for `O=C(O)C(Cc1ccc2cc(OCCCC3CCNCC3)ccc2c1)NS(=O)(=O)c1ccc(Br)cc1` (racemic), less than 5%; that for `O=C(O)C(Cc1ccc2cc(OCCCCN3CCNCC3)ccc2c1)NS(=O)(=O)c1ccc(Br)cc1` (racemic), 91.2%.
In the case of `O=C(O)C(Cc1ccc2cc(OCCCN3CCNCC3)ccc2c1)NS(=O)(=O)c1ccc(Br)cc1` (racemic), in series [1], the inhibition turned out to be 99.1%.
On to `O=C(O)C(Cc1ccc2cc(OCCN3CCNCC3)ccc2c1)NS(=O)(=O)c1ccc(Br)cc1` (racemic), for which the inhibition in series [1] is 97.3%.
